Experimental data taken from ChEMBL document CHEMBL1687823, “PA-824 exhibits time-dependent activity in a murine model of tuberculosis” (Antimicrob Agents Chemother, 2011).
In brackets after ≈: the same amount, converted by molar mass.

How the values were obtained:
[1] = Tmax in BALB/c mouse up to 1456 mg/kg, po administered as single dose; type: ADME, organism-based; set-up: route oral; conditions: in vivo
Method in brief: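 Uninfected 6-week female BALB/c mice received single oral gavage doses of 3–1,458 mg/kg as a cyclodextrin-micelle suspension. Three mice per time point were bled by cardiac puncture under isoflurane at 0.5–120 h. Serum levels were measured by validated HPLC-UV (standards 0.20–50 µg/ml).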

[2] = tested on: Mycobacterium tuberculosis; experiment: Antitubercular activity against Mycobacterium tuberculosis H37Rv assessed as reduction in CFU count by agar proportion method; type: functional
Method in brief: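 Agar proportion method on 7H11 agar with 10% OADC containing 2-fold drug dilutions (0.007–2.0 µg/ml). Plates inoculated with serial 100-fold dilutions of log-phase H37Rv broth culture (~10^8 CFU/ml). Drug-free and isoniazid plates as controls. CFU counted after 21 days at 37°C, 5% CO2. MIC is the lowest concentration giving <1% of drug-free CFU.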

[3] = tested on: Mycobacterium tuberculosis; experiment: Antitubercular activity against Mycobacterium tuberculosis H37Rv infected in BALB/c mouse assessed as reduction in log10 CFU count at 96 mg/kg, po for 5 days relative to control; type: functional
[4] = tested on: Mycobacterium tuberculosis; experiment: fT>MIC for >= 1 log reduction in CFU count in Mycobacterium tuberculosis H37Rv in using simulated dose of at 100 mg assessed as time during compound concentration exceeds MIC of 0.03125 ug/ml assuming 5% unbound compound concentration by one compartment human pharmacokinetic model; type: functional
Method in brief: (§1)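 A one-compartment PK model was fitted to human data to get median parameters. It simulated steady-state total and free concentrations for 100, 200 or 400 mg once daily, assuming 5, 7, 10 or 15% unbound drug. Free T>MIC was computed against MICs of 0.03125–0.25 µg/ml and compared with the mouse-derived T>MIC target for 1-log10 kill.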

[5] = tested on: Mycobacterium tuberculosis; experiment: fT>MIC for >= 1 log reduction in CFU count in Mycobacterium tuberculosis H37Rv in using simulated dose of at 400 mg assessed as time during compound concentration exceeds MIC of 0.03125 ug/ml assuming 5% unbound compound concentration by one compartment human pharmacokinetic model; type: functional; method in brief: as §1
[6] = tested on: Mycobacterium tuberculosis; experiment: fT>MIC for >= 1 log reduction in CFU count in Mycobacterium tuberculosis H37Rv in using simulated dose of at 100 mg assessed as time during compound concentration exceeds MIC of 0.03125 ug/ml assuming 7% unbound compound concentration by one compartment human pharmacokinetic model; type: functional; method in brief: as §1
[7] = tested on: Mycobacterium tuberculosis; experiment: fT>MIC for >= 1 log reduction in CFU count in Mycobacterium tuberculosis H37Rv in using simulated dose of at 200 mg assessed as time during compound concentration exceeds MIC of 0.03125 ug/ml assuming 7% unbound compound concentration by one compartment human pharmacokinetic model; type: functional; method in brief: as §1
[8] = tested on: Mycobacterium tuberculosis; experiment: fT>MIC for >= 1 log reduction in CFU count in Mycobacterium tuberculosis H37Rv in using simulated dose of at 200 mg assessed as time during compound concentration exceeds MIC of 0.03125 ug/ml assuming 15% unbound compound concentration by one compartment human pharmacokinetic model; type: functional; method in brief: as §1
[9] = tested on: Mycobacterium tuberculosis; experiment: fT>MIC for >= 1 log reduction in CFU count in Mycobacterium tuberculosis H37Rv in using simulated dose of at 400 mg assessed as time during compound concentration exceeds MIC of 0.06250 ug/ml assuming 7% unbound compound concentration by one compartment human pharmacokinetic model; type: functional
Method in brief: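 Human steady-state simulation: one-compartment PK model fitted to patient data, chosen by AIC. Median PK parameters used to simulate total and free concentrations, assuming 5, 7, 10 or 15% unbound, for 100, 200 and 400 mg once daily. Free levels compared with MICs of 0.03125 to 0.25 µg/ml to give %T>MIC; T>MIC is the cumulative percentage of the dosing interval above MIC.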

[10] = tested on: Mycobacterium tuberculosis; experiment: fT>MIC for >= 1 log reduction in CFU count in Mycobacterium tuberculosis H37Rv in using simulated dose of at 100 mg assessed as time during compound concentration exceeds MIC of 0.06250 ug/ml assuming 10% unbound compound concentration by one compartment human pharmacokinetic model; type: functional; method in brief: as §1
[11] = tested on: Mycobacterium tuberculosis; experiment: fT>MIC for >= 1 log reduction in CFU count in Mycobacterium tuberculosis H37Rv in using simulated dose of at 100 mg assessed as time during compound concentration exceeds MIC of 0.12500 ug/ml assuming 5% unbound compound concentration by one compartment human pharmacokinetic model; type: functional; method in brief: as §1
[12] = tested on: Mycobacterium tuberculosis; experiment: fT>MIC for >= 1 log reduction in CFU count in Mycobacterium tuberculosis H37Rv in using simulated dose of at 100 mg assessed as time during compound concentration exceeds MIC of 0.12500 ug/ml assuming 10% unbound compound concentration by one compartment human pharmacokinetic model; type: functional; method in brief: as §1
[13] = tested on: Mycobacterium tuberculosis; experiment: fT>MIC for >= 1 log reduction in CFU count in Mycobacterium tuberculosis H37Rv in using simulated dose of at 200 mg assessed as time during compound concentration exceeds MIC of 0.12500 ug/ml assuming 10% unbound compound concentration by one compartment human pharmacokinetic model; type: functional; method in brief: as §1
[14] = tested on: Mycobacterium tuberculosis; experiment: fT>MIC for >= 1 log reduction in CFU count in Mycobacterium tuberculosis H37Rv in using simulated dose of at 100 mg assessed as time during compound concentration exceeds MIC of 0.12500 ug/ml assuming 15% unbound compound concentration by one compartment human pharmacokinetic model; type: functional; method in brief: as §1
[15] = tested on: Mycobacterium tuberculosis; experiment: fT>MIC for >= 1 log reduction in CFU count in Mycobacterium tuberculosis H37Rv in using simulated dose of at 200 mg assessed as time during compound concentration exceeds MIC of 0.25000 ug/ml assuming 5% unbound compound concentration by one compartment human pharmacokinetic model; type: functional; method in brief: as §1
[16] = tested on: Mycobacterium tuberculosis; experiment: fT>MIC for >= 1 log reduction in CFU count in Mycobacterium tuberculosis H37Rv in using simulated dose of at 100 mg assessed as time during compound concentration exceeds MIC of 0.25000 ug/ml assuming 7% unbound compound concentration by one compartment human pharmacokinetic model; type: functional; method in brief: as §1
[17] = tested on: Mycobacterium tuberculosis; experiment: fT>MIC for >= 1 log reduction in CFU count in Mycobacterium tuberculosis H37Rv in using simulated dose of at 200 mg assessed as time during compound concentration exceeds MIC of 0.25000 ug/ml assuming 7% unbound compound concentration by one compartment human pharmacokinetic model; type: functional; method in brief: as §1
[18] = tested on: Mycobacterium tuberculosis; experiment: fT>MIC for >= 1 log reduction in CFU count in Mycobacterium tuberculosis H37Rv in using simulated dose of at 200 mg assessed as time during compound concentration exceeds MIC of 0.25000 ug/ml assuming 10% unbound compound concentration by one compartment human pharmacokinetic model; type: functional; method in brief: as §1
[19] = tested on: Mycobacterium tuberculosis; experiment: fT>MIC for >= 1 log reduction in CFU count in Mycobacterium tuberculosis H37Rv in using simulated dose of at 100 mg assessed as time during compound concentration exceeds MIC of 0.25000 ug/ml assuming 15% unbound compound concentration by one compartment human pharmacokinetic model; type: functional; method in brief: as §1
[20] = tested on: Mycobacterium tuberculosis; experiment: Antimicrobial activity against Mycobacterium tuberculosis H37Rv infected in single po dosed BALB/c mouse assessed as reduction in lung CFU count; type: functional
[21] = AUC (0 to t) in mouse at 100 or 50 mg/kg, po administered as single dose; type: ADME, organism-based; set-up: dose 50 mg/kg, route oral; conditions: plasma

Compound `O=[N+]([O-])c1cn2c(n1)OC[C@@H](OCc1ccc(OC(F)(F)F)cc1)C2` [PRETOMANID] has a Tmax [1] of 4 h, an MIC [2] of 0.06 µg/mL (≈ 0.167 µM) and a log10cfu [3] of 2. For the same compound, the “fT>MIC” value [4] was 46%, the “fT>MIC” value [5] was 100% and the “fT>MIC” value [6] was 67%. The “fT>MIC” value [7] was 100%, the “fT>MIC” value [8] was 100% and the “fT>MIC” value [9] was 100%. The “fT>MIC” value [10] was 46%, the “fT>MIC” value [11] was 0% and the “fT>MIC” value [12] was 0%. For the same compound, the “fT>MIC” value [13] was 46%, the “fT>MIC” value [14] was 6% and the “fT>MIC” value [15] was 0%. The “fT>MIC” value [16] was 0%, the “fT>MIC” value [17] was 0% and the “fT>MIC” value [18] was 0%. The “fT>MIC” value [19] was 0%, the MBC [20] was 100 mg/kg and the AUC(0-t) [21] was 70400 ng·h/mL.
